In ChEMBL document CHEMBL3576854, “Northalrugosidine is a bisbenzyltetrahydroisoquinoline alkaloid from Thalictrum alpinum with in vivo antileishmanial activity” (J Nat Prod, 2015):

Columns and labels:
[1] = Selectivity index, ratio of IC50 for HT-29 cells to IC50 for transgenic DsRed2 Leishmania donovani promastigotes strain LV82; assay type: toxicity, cell-based; settings: human; read-out: Ratio IC50
Summary of the method: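 Ratio of the HT-29 cytotoxicity IC50 (72 h, sulforhodamine B) to the IC50 against DsRed2 L. donovani LV 82 promastigotes (72 h at 23 °C, flow cytometry).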

[2] = system: Leishmania donovani; test: Antileishmanial activity against transgenic DsRed2 Leishmania donovani promastigotes strain LV82 assessed as parasite killing after 72 hrs by flow cytometry; assay type: functional, organism-based; settings: LV82, 72 h
[3] = system: HT-29; test: Cytotoxicity against human HT-29 cells assessed as inhibition of cell survival after 72 hrs by sulforhodamine B assay; assay type: cell-based; settings: HT-29, 72 h
Summary of the method: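 HT-29 cells, 9500 per well, exposed to a concentration series in triplicate for 72 h. Controls: 10% DMSO in water (negative) and paclitaxel in that carrier (positive).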

[4] = system: Mus musculus; test: Toxicity in BALB/c mouse at 2.8 to 70 mg/kg, iv after 2 weeks; assay type: organism-based; settings: in vivo, 336 h, in the assay text read “2.8 to 11.1 mg/kg” for “2.8 to 70 mg/kg”
Summary of the method: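 Infected BALB/c mice (about 18 g) watched for overt toxicity over two weeks after one 100 µL iv dose in 10% DMSO/PBS: vehicle, test doses 2.8, 5.6 or 11.1 mg/kg, or sodium stibogluconate 70 mg/kg.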

[5] = system: Leishmania donovani; test: Antileishmanial activity against Leishmania donovani […] stain LV82 infected in iv dosed BALB/c mouse assessed as parasite burden reduction in spleen cells after 2 weeks of postinjection by Giemsa staining-light microscopy; assay type: functional, organism-based
Summary of the method: (§1)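 BALB/c mice infected by tail vein with 10^7 L. donovani LV 82 amastigotes; treated iv two weeks post-infection (100 µL; 2.8, 5.6 or 11.1 mg/kg in 10% DMSO/PBS; vehicle negative control; sodium stibogluconate 70 mg/kg positive control). Sacrificed two weeks later; liver and spleen weighed, impression smears MeOH-fixed, Giemsa-stained, amastigotes counted per 1000 host nuclei by light microscopy; LDU = organ weight (g) × that count.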

[6] = system: Leishmania donovani; test: Antileishmanial activity against Leishmania donovani promastigotes stain LV82 infected in iv dosed BALB/c mouse assessed as parasite burden reduction in liver cells after 2 weeks of postinjection by Giemsa staining-light microscopy; assay type: functional, organism-based; summary of the method: as §1

| SMILES | selectivity ratio [1] | IC50 [2] [µM] | IC50 [3] [µM] | Activity [4] | inhibition [5] | inhibition [6] |
| --- | --- | --- | --- | --- | --- | --- |
| COc1ccc2cc1Oc1ccc(cc1)C[C@H]1c3cc(OC)c(OC)c(c3CCN1C)Oc1c(O)c(OC)cc3c1[C@H](C2)N(C)CC3 [THALRUGOSIDINE] | 3.6 | 1 | 3.6 |  |  |  |
| COc1ccc2cc1Oc1ccc(cc1)C[C@H]1c3cc(OC)c(OC)c(c3CCN1C)Oc1c(OC)c(OC)cc3c1[C@H](C2)N(C)CC3 [THALIDASINE] | 0.5 | 10.1 | 5.5 |  |  |  |
| COc1ccc2cc1Oc1ccc(cc1)C[C@H]1c3cc(OC)c(OC)c(c3CCN1C)Oc1c(O)c(OC)cc3c1[C@H](C2)NCC3 | 29.3 | 0.28 | 8.2 | Non-toxic | Dose-dependent effect | Dose-dependent effect |
